“Also recorded” adds a separate entry of the source. Read-outs that look alike come from different tables or passages of the source.
Legend:
[1] = test system: hyperthermia‐induced seizures in Scn1a +/− mice; conditions: cited from earlier work
[2] = test system: hyperthermia‐induced seizures in Scn1a +/− mice; test: Hyperthermia-induced seizures in Scn1a+/− mice; format: in vivo, mouse; conditions: for Effective (anticonvulsant) dose against hyperthermia-induced seizures: i.p.
How it was run: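 Male and female Scn1a+/− F1 mice (congenic 129S6 heterozygotes × C57BL/6J), P14–16, got a single i.p. dose of vehicle or test compound, n = 12–18. Pretreatment time was set per compound from time-to-peak data (15–120 min), with matched vehicle controls. A rectal probe went in 15 min before, followed by 5-min acclimation. Core temperature was raised 0.5°C every 2 min until the first clonic convulsion with loss of posture, or to 42.5°C held 3 min. Thresholds were compared by log-rank Mantel–Cox.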

[3] = Solubility of dosing preparations; format: physicochemical; conditions: for State of dosing preparation: ethanol:Tween 80:saline (1:1:18), 10 ml·kg−1, CBGV 100, CBDV 60, CBG 30 mg·kg−1; for Aqueous solubility: reason for not testing 100 mg·kg−1
[4] = test system: spontaneous GTCS and survival of Scn1a +/− mice; test: Spontaneous seizures; format: in vivo, mouse
How it was run: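 Male and female Scn1a+/− mice were primed with one hyperthermia-induced seizure at P18. They were cooled on a pad to a 37°C core temperature at the onset of clonic convulsion. Test compound was then given subchronically in chow. Spontaneous GTCS were counted blind from continuous video over 60 h, and dosing continued to P30 for survival. Seizure-free proportion was analysed by Fisher's exact test; frequency by one-way ANOVA with Dunnett's test.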

[5] = test system: 6‐Hz threshold test, Swiss male mice; test: 6-Hz threshold test; format: in vivo, mouse; conditions: n = 12; for CC50 vs vehicle, 6-Hz threshold test: 45 min pretreatment
[6] = Plasma concentrations in experimental Scn1a+/− mice; format: in vivo, mouse
How it was run: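 Acute cohorts (n = 5–10) were anaesthetised with isoflurane directly after the hyperthermia protocol, and whole blood was taken by cardiac puncture. Plasma was stored at −80°C. Subchronic cohorts received drug orally in chow, with plasma collected on P31 within 30 min of lights on. Clobazam pretreatment was 30 min and test compound pretreatment 45 min before the hyperthermia time point.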

[7] = test system: 168 GPCRs and 74 orphan GPCRs; test: Eurofins DiscoverX PathHunter β-arrestin GPCR screen; format: cell-based; conditions: 3 μM
[8] = molecular target: cannabinoid CB1 receptor (Homo sapiens, UniProt P21554); test: Eurofins DiscoverX PathHunter β-arrestin GPCR screen, CB1; format: cell-based; conditions: 3 μM
[9] = molecular target: cannabinoid CB2 receptor (Homo sapiens, UniProt P34972); test: Eurofins DiscoverX PathHunter β-arrestin GPCR screen, CB2; format: cell-based; conditions: 3 μM
[10] = molecular target: T1, GPR55 (Homo sapiens, UniProt Q9Y2T6); test: Eurofins DiscoverX PathHunter β-arrestin GPCR screen, GPR55; format: cell-based; conditions: 3 μM
[11] = molecular target: T1, GPR55; test: GPR55 ERK phosphorylation assay in HEK293 cells; format: cell-based; conditions: for EC80 concentration for GPR55 activation (pERK): agonist alone
[12] = molecular target: human TRPV1 (Homo sapiens, UniProt Q8NER1); test: TRPV1 intracellular calcium assay; format: cell-based
[13] = molecular target: T2, concatenated human γ2–β2–α1–β2–α1 GABA receptor (Homo sapiens, UniProt P14867+P18507+P47870); test: Two-electrode voltage clamp, GABA-evoked currents in Xenopus oocytes; format: cell-based
How it was run: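 Two-electrode voltage clamp used Xenopus oocytes expressing concatenated human γ2–β2–α1–β2–α1 receptors. GABA (15 μM) was applied three times with 7–12 min washout, and currents were normalised to the mean of the last two applications. Preincubation was 60 s. Per cent modulation came from a published equation, and the Hill equation fit gave Imax and EC50, n = 5.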

[14] = molecular target: T2, concatenated human γ2–β2–α1–β2–α1 GABA receptor; test: GABAA receptor desensitization assay in Xenopus oocytes; format: cell-based; conditions: 10 μM CBGA, 180-s preincubation, 1 mM GABA; 103 ± 3% without preincubation
[15] = ref Anderson, Low, et al., 2019; cited from earlier work
[16] = test system: MES‐induced seizures; conditions: ref Hawkins et al., 2017; Luszczki et al., 2003; Miller et al., 1986; cited from earlier work
[17] = test system: Scn1a +/− mice; conditions: ref Hawkins et al., 2017; Luszczki et al., 2003; Miller et al., 1986; cited from earlier work
[18] = test system: MES threshold test, Swiss male mice; test: Maximal electroshock; format: in vivo, mouse; conditions: 300 mg·kg−1, 15 min prior, n = 12
How it was run: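 Swiss male mice, n = 12; the positive control was given 15 min before shock. Corneal electroshocks were 60 Hz, 0.4 s, 0.5-ms rectangular pulses, starting at 50 mA. A blinded observer scored GTCS with full hindlimb extension (hindlimbs at 180° to torso).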

[19] = test system: pentylenetetrazole (PTZ)‐induced seizures; conditions: ref Hill et al., 2010; cited from earlier work
[20] = Scn1a+/− mice, ref Anderson et al., 2021
[21] = 30 mg·kg−1 single i.p., Scn1a+/− mice P14–16
[22] = 100 mg·kg−1 single i.p., Scn1a+/− mice P14–16
[23] = over all doses tested, single i.p., Scn1a+/− mice P14–16
[24] = acute i.p., CBGA 30 mg·kg−1 + clobazam 1 mg·kg−1

human TRPV1, sequence (Q8NER1 whole entry): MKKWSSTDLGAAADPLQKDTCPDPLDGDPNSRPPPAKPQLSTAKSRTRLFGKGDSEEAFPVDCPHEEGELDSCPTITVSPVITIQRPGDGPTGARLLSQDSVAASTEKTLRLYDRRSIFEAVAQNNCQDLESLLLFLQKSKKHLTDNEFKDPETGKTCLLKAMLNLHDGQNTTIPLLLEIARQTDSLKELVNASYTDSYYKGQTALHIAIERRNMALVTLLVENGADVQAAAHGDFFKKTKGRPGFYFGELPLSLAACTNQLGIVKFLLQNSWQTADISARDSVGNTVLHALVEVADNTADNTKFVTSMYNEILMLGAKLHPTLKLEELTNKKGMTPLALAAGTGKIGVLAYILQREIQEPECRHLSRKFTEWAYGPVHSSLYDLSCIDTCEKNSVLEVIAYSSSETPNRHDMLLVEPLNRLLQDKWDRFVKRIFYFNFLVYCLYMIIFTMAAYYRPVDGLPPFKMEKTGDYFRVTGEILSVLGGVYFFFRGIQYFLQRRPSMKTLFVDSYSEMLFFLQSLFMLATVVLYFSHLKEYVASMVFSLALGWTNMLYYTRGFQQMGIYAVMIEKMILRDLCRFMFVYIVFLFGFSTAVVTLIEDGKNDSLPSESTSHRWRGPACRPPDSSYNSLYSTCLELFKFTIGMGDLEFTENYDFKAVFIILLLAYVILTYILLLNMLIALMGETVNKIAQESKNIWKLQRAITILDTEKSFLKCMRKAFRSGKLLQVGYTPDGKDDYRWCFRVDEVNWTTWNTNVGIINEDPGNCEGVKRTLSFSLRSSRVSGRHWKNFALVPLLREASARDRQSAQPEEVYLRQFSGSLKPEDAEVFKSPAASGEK
T2 sequence (P14867 28-456): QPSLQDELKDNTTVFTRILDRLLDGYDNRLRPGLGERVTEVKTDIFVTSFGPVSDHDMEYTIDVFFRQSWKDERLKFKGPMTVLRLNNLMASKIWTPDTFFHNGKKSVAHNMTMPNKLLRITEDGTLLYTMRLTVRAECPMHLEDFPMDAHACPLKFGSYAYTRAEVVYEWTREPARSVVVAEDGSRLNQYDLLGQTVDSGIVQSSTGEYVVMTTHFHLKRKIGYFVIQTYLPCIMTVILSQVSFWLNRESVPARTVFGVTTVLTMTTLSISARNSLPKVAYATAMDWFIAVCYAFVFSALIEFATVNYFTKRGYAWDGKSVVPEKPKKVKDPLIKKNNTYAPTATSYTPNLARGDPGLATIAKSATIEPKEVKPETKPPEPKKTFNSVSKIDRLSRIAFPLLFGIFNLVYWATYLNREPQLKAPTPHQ
T2 sequence (P47870 26-512): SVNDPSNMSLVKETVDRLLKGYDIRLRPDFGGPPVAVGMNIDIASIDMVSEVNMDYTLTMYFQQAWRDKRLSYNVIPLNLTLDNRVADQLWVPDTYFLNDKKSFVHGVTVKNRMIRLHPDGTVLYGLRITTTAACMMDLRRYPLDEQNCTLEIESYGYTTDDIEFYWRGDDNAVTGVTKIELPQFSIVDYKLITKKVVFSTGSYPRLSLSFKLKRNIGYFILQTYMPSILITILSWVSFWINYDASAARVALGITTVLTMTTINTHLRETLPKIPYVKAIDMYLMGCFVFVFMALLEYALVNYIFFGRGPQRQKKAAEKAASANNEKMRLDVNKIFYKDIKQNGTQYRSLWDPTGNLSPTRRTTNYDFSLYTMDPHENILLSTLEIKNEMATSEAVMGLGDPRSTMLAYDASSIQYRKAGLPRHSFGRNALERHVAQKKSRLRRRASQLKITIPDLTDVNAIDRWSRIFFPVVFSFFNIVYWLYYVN
T2 sequence (P18507 40-475): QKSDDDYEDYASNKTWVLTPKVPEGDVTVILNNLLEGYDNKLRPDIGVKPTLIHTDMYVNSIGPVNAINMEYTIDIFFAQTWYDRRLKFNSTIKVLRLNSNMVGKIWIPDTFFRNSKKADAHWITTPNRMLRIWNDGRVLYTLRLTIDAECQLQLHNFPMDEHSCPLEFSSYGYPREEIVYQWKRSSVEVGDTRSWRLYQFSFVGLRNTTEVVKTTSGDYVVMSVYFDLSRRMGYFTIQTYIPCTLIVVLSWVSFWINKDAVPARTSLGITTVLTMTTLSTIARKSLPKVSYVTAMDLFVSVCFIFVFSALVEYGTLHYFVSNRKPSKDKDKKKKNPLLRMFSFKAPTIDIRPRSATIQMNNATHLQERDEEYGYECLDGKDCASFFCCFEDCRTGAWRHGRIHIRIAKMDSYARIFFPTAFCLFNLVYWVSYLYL
T1 sequence (Q9Y2T6 whole entry): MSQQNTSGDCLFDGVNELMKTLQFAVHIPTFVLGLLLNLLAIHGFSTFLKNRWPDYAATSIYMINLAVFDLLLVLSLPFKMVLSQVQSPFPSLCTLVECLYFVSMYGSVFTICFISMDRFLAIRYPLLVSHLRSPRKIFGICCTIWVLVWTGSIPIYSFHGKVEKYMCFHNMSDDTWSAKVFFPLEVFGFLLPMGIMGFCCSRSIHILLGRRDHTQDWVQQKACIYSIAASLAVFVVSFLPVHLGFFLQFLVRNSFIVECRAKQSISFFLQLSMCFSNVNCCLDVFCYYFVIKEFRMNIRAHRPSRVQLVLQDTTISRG
cannabinoid CB1 receptor, sequence (P21554 whole entry): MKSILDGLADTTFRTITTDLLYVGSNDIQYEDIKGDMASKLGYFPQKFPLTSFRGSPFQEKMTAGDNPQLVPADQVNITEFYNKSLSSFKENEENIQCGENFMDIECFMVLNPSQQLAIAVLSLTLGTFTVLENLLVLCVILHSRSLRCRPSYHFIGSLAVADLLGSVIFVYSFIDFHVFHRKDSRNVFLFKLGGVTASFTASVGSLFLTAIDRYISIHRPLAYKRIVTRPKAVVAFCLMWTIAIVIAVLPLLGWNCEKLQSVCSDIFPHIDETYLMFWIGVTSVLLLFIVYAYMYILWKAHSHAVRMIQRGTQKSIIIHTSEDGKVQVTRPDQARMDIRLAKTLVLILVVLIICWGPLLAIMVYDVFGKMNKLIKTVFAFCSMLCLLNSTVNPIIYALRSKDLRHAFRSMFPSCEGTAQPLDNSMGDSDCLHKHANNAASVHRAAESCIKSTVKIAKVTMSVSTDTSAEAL
cannabinoid CB2 receptor, sequence (P34972 whole entry): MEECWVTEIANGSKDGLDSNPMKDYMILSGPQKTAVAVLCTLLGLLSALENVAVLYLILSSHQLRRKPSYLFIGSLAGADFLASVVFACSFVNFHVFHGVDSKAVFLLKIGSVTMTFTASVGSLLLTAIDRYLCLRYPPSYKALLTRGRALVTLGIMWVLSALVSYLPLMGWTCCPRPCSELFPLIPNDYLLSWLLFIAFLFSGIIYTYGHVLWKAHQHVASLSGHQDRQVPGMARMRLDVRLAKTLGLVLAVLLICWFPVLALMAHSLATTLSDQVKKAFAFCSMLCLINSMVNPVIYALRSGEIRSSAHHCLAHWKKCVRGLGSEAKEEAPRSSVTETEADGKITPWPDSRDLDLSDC

## CCCCCc1cc2c(c(O)c1C(=O)O)C=CC(C)(CCC=C(C)C)O2 (stereo not drawn) [CBCA, cannabichromenic acid]
[1]; [20]
  Effect against hyperthermia-induced seizures: anticonvulsant effects

## CCCc1cc2c(c(O)c1C(=O)O)C=CC(C)(CCC=C(C)C)O2 (stereo not drawn) [CBCVA, cannabichromevarinic acid]
[1]; [20]
  Effect against hyperthermia-induced seizures: anticonvulsant effects

## C=C(C)[C@@H]1CCC(C)=C[C@H]1c1c(O)cc(CCCCC)cc1O [CBD, cannabidiol]
[1]; 100 mg·kg−1, ref Anderson, Absalom, et al., 2019, Anderson et al., 2020, Kaplan et al., 2017
  Effect against hyperthermia-induced seizures: anticonvulsant

## C=C(C)[C@@H]1CCC(C)=C[C@H]1c1c(O)cc(CCC)cc1O [CBDV, cannabidivarin]
[2]; [21]
  Temperature threshold for GTCS induced by hyperthermia vs vehicle: increase in GTCS temperature threshold
[3]
  State of dosing preparation: near solubility limits
  Aqueous solubility: poor aqueous solubility

## C=C(C)[C@@H]1CCC(C)=C[C@H]1c1c(O)cc(CCC)c(C(=O)O)c1O [CBDVA, cannabidivarinic acid]
[2]; [22]
  Temperature threshold for GTCS induced by hyperthermia vs vehicle: significantly elevated
[2]; Scn1a+/− mice
  Effective (anticonvulsant) dose against hyperthermia-induced seizures: 100 mg/kg

## CCCCCc1cc(O)c(C/C=C(\C)CCC=C(C)C)c(O)c1 [CBG, cannabigerol]
[2]; 0.3 mg·kg−1 i.p., n = 12–18 per group
  Mice seizure free (protected from GTCS): four
[2]; [23]
  Temperature threshold for GTCS induced by hyperthermia vs vehicle: Neither cannabigerol (CBG) nor cannabigerivarin (CBGV) affected thresholds
[3]
  State of dosing preparation: near solubility limits
  Aqueous solubility: poor aqueous solubility

## CCCCCc1cc(O)c(C/C=C(\C)CCC=C(C)C)c(O)c1C(=O)O [CBGA, cannabigerolic acid]
[2]; [21]
  Temperature threshold for GTCS induced by hyperthermia vs vehicle: anticonvulsant; also recorded: significantly elevated
[2]; [22]
  Temperature threshold for GTCS induced by hyperthermia vs vehicle: anticonvulsant
[2]; Scn1a+/− mice
  Effective (anticonvulsant) dose against hyperthermia-induced seizures: 30 mg/kg
[2]; [23]
  Temperature threshold for GTCS induced by hyperthermia vs vehicle: dose‐dependently increased
[4]; 2500 mg·kg−1 chow, oral subchronic, 60-h recording
  Spontaneous GTCS frequency: significantly increased
[4]; 1400 and 2500 mg·kg−1 chow, oral
  Survival to P30 relative to controls: did not differ
[4]; 1400 and 2500 mg·kg−1 chow, oral subchronic, 60-h recording
  Proportion of mice experiencing GTCS during observation period: Neither dose of CBGA affected
[5]; 10 mg·kg−1 i.p.
  CC50 vs vehicle, 6-Hz threshold test: significantly lower
[5]; 30 mg·kg−1 i.p.
  CC50 vs vehicle, 6-Hz threshold test: significantly lower
[5]; 100 mg·kg−1 i.p.
  CC50 vs vehicle, 6-Hz threshold test: did not differ from vehicle
[6]; [24]
  Plasma concentration of CBGA on cotreatment with clobazam: significantly increased
[6]; subchronic, chow
  Plasma CBGA concentrations on cotreatment with clobazam: no effect
[7]
  Agonist or antagonist activity at 242 GPCRs: No agonist or antagonist activity
[8]
  Effect at cannabinoid CB1 receptor: did not affect
[9]
  Effect at cannabinoid CB2 receptor: did not affect
[10]
  Agonist activity at GPR55: not an agonist
[11]; IC50, inhibition of GPR55 activation, rounded value of the discussion
  IC50: ~5 µM
[11]; IC50, inhibition of LPI-mediated GPR55 activity (pERK), LPI 4 μM (EC80)
  IC50: 5.7 µM
[11]; IC50, inhibition of ML-186-mediated GPR55 activity (pERK), ML-186 0.45 μM (EC80)
  IC50: 4.8 µM
[11]; ML-186 concentration–response curves with varying CBGA
  Mode of antagonism at GPR55: non‐competitive antagonist
[12]
  IC50: 22 µM
[12]; 30 and 100 μM CBGA, wildtype and TRPV1-expressing cells
  Non-specific calcium influx: non‐specific increase in intracellular calcium
[12]; calcium influx
  Agonist activity at TRPV1: did not display agonist activity
[13]; 30 μM CBGA, GABA 15 μM
  Modulation of GABA-evoked currents at high concentration: substantially reduced
[13]; EC50, positive modulation of GABA-evoked currents, GABA 15 μM
  EC50: 910 nM
[13]; read-out: Maximum modulation of GABA-evoked peak currents (E max)
  Emax: 271 ± 40%
[14]
  Peak GABA current after preincubation (percentage of GABA response): 31 ± 11%
[15]
  Brain penetration: 2%
  Brain–plasma ratio: 0.02

## CCCc1cc(O)c(C/C=C(\C)CCC=C(C)C)c(O)c1 [CBGV, cannabigerivarin]
[2]; [23]
  Temperature threshold for GTCS induced by hyperthermia vs vehicle: Neither cannabigerol (CBG) nor cannabigerivarin (CBGV) affected thresholds
[3]
  State of dosing preparation: suspension

## CCCc1cc(O)c(C/C=C(\C)CCC=C(C)C)c(O)c1C(=O)O [CBGVA, cannabigerovarinic acid]
[2]; [22]
  Temperature threshold for GTCS induced by hyperthermia vs vehicle: significantly elevated
[2]; Scn1a+/− mice
  Effective (anticonvulsant) dose against hyperthermia-induced seizures: 100 mg/kg

## Nc1nnc(-c2cccc(Cl)c2Cl)c(N)n1 [Lamotrigine]
[16]
  Effect against MES-induced seizures: anticonvulsant
[17]
  Effect on seizures in Scn1a+/− mice: proconvulsant

## COc1ccc(S(=O)(=O)N2CCOCC2)cc1NC(=O)c1cc2c(s1)CCCC2 [ML‐186, reference compound]
[11]
  EC80 concentration for GPR55 activation (pERK): 0.45 μM

## O=C1CC(=O)N(c2ccccc2)c2cc(Cl)ccc2N1 [N‐desmethylclobazam]
[6]; [24]
  Plasma concentrations of N-desmethylclobazam on CBGA co-administration: reduced
[6]; subchronic, chow
  Plasma concentrations of N-desmethylclobazam when clobazam combined with CBGA: significantly lower

## CN1C(=O)CC(=O)N(c2ccccc2)c2cc(Cl)ccc21 [clobazam, reference compound]
[2]; 1 mg·kg−1 single i.p., Scn1a+/− mice
  Temperature threshold for GTCS induced by hyperthermia vs vehicle: significantly elevated
[4]; 80 mg clobazam·kg−1 chow, oral, 60-h recording
  Spontaneous GTCS frequency: significantly reducing
[4]; clobazam 80 mg·kg−1 chow alone or plus CBGA 1400 mg·kg−1 chow
  Survival to P30: neither treatment had any effect
[4]; clobazam 80 mg·kg−1 chow alone or plus CBGA 1400 mg·kg−1 chow, controls 63%
  Proportion of mice displaying GTCS: 35%
[6]; [24]
  Plasma clobazam concentrations on CBGA co-administration: did not affect

## CCCC(CCC)C(=O)O [valproic acid, reference compound]
[18]
  Protection against seizure activity, MES threshold test: 100%
[5]; 300 mg·kg−1, 15 min prior
  Protection against seizure activity, 6-Hz threshold test: 100%

## CCCc1cc(O)c2c(c1)OC(C)(C)[C@@H]1CCC(C)=C[C@@H]21 [Δ^9‐THCV, tetrahydrocannabivarin]
[2]; 3 mg·kg−1 single i.p., Scn1a+/− mice P14–16
  Temperature threshold for GTCS induced by hyperthermia vs vehicle: proconvulsant
[19]
  Effect against PTZ-induced seizures: anticonvulsant effects

## lysophosphatidylinositol [LPI, reference compound]
[11]
  EC80 concentration for GPR55 activation (pERK): 4 μM
